TRPC6 activator: mouse TRPC6 channel activators, primary screen, cell-based, HEK293, membrane potential dye. B-score at 10 µM. Short transient receptor potential channel 6 (Mus musculus), Q61143. actives 0.13% (n = 310,000). HEK293-TRPC6 membrane potential dye fluorescence; hits give high values;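 active = B-score of the integrated fluorescence ratio above library mean plus 3 SD, and starting fluorescence ratio within library mean plus 5 SD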;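 also: higher score means more depolarization so channel activation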
Target sequence (Q61143 whole entry, looked up): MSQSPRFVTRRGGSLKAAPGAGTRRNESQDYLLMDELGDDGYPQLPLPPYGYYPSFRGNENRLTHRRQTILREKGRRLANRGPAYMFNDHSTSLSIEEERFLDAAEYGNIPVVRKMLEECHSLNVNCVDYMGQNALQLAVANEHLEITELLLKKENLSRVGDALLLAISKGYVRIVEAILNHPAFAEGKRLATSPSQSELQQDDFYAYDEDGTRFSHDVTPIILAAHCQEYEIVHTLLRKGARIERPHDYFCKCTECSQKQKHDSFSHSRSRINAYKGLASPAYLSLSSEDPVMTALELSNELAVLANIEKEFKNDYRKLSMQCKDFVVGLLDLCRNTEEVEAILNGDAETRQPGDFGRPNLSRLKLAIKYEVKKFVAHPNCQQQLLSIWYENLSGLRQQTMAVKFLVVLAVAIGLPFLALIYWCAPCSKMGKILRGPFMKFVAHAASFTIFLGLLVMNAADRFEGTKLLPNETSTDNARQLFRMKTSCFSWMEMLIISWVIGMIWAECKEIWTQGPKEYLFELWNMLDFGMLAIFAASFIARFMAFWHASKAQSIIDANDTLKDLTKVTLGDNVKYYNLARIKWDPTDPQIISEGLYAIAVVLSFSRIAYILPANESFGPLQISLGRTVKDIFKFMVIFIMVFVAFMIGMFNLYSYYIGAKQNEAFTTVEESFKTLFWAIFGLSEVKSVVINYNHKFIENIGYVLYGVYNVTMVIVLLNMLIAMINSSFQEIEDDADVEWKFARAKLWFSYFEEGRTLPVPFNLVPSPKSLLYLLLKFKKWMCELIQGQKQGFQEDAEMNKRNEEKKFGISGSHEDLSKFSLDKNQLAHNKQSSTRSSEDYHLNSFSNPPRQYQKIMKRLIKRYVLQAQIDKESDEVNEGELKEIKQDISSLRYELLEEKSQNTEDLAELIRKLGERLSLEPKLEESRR
TRPC4 act: activators of mouse TRPC4 channel, primary screen, Fluo4 calcium, HEK293 TRPC4beta/mu-opioid cells; Short transient receptor potential channel 4 (Mus musculus), Q9QUQ5; B-score at 10 µM; Fluo4 calcium fluorescence; hits give high values; actives 0.49% (n = 310,000); AID 2237, 2010;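 active = B-score above 5 SD of library B-scores, and initial fluorescence ratio not above library mean plus 5 SD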;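 also: positive B-score marks a calcium rise read as TRPC4 activation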
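Assay system: HEK293 cells stably co-expressing mouse TRPC4beta and mu-opioid receptor / Timing: Fluo4 dye loading 45 min at room temperature, 110 s recording / Signal: Fluo4 calcium-sensitive dye fluorescence, kinetic, 1 Hz baseline / Read-out: integrated baseline-normalised fluorescence ratio, converted to per-well B score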
TRPC4 PAM: positive allosteric modulators of TRPC4, primary screen, cell-based, mouse TRPC4beta, HEK293 mu-opioid, Fluo-4 calcium | Short transient receptor potential channel 4 (Mus musculus), Q9QUQ5 | DAMGO EC20, Fluo-4 Ca2+ flux; hits give high values | actives 0.42% (n = 310,000) | B-score at 10 µM;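 active = B-score of calcium response area above 5 SD of library B-scores, with initial fluorescence ratio within 5 SD of library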
TRPC4 inh: inhibitors of mouse TRPC4 channel, primary screen, Fluo4 calcium, HEK293 TRPC4beta/mu-opioid cells; Short transient receptor potential channel 4 (Mus musculus), Q9QUQ5; DAMGO-evoked Fluo4 calcium flux; hits give low values; B-score at 10 µM; actives 0.39% (n = 300,000);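 active = B-score over 3 SD under the library average, no early fluorescence shift, positive overall ratio signal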
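material = TRPC4beta/mu-opioid receptor HEK293 cell line | probe or stimulus = sequential submaximal and maximal DAMGO stimulation | compound dosing = one concentration per compound | measured by = Fluo4 Ca2+ flux fluorescence | evaluation = integrated fluorescence ratio relative to baseline, converted to per-well B score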
TRPC6 inh: mouse TRPC6 channel inhibitors, primary screen, cell-based, HEK293, membrane potential dye | AID 2553, 2010 | ACh-evoked depolarization; hits give low values | B-score at 10 µM | actives 1.1% (n = 310,000) | Short transient receptor potential channel 6 (Mus musculus), Q61143;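 active = B-score under library mean minus 3 SD, initial fluorescence not abnormally high, positive integrated signal ratio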;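 also: B-score derived from integrated fluorescence ratio over the kinetic read; more negative B-score means stronger inhibition of depolarization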
TRPC4 sel inh 2: second selectivity test of TRPC6 inhibitors: effect on mouse TRPC4; shares compounds with TRPC6 inh; HEK293 TRPC4/MOR, membrane potential dye fluorescence; channel activated by saturating DAMGO dose; inhibition, % at 10 µM; actives 42% (n = 920); AID 2776;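 active = compounds whose fluorescence signal differed from control wells by over 3 SD, either direction, in both duplicate plates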
TRPC4 spec: mouse TRPC4 modulation by TRPC6 hits, confirmation, selectivity assay for TRPC6 inhibitor project, cell-based, HEK293 TRPC4/mu-opioid, membrane potential dye; shares compounds with TRPC6 inh; membrane potential fluorescence; activity change, negative = inhibition, % at 10 µM; actives 61% (n = 920); AID 2777, 2010;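 active = rise or fall in signal beyond 3 SD of buffer-only wells in both replicate plates, either sign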;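 also: integrated kinetic ratio of fluorescence range over baseline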
HEK293 MPD ctr 2-1: nonspecific membrane potential effects, parental HEK293, confirmation, counter-screen for TRPC6 inhibitor project, cell-based, second counter screen. shares compounds with TRPC6 inh. parental HEK293 membrane potential dye fluorescence; maximal acetylcholine challenge after compound addition. signal change vs control, % at 10 µM. actives 31% (n = 920). AID 2779, 2010;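 active = membrane potential signal moving either way by over 3 SD of the maximum-effect control, in both duplicate plates, meaning non-specific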
HEK293 MPD ctr-1: membrane potential modulation in parental HEK293, confirmation, counter-screen for TRPC6 inhibitor project, cell-based | shares compounds with TRPC6 inh | parental HEK293 membrane potential dye fluorescence | membrane potential signal change, % at 10 µM | actives 60% (n = 920) | AID 2780, 2010;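 active = membrane potential signal shifting up or down by more than 3 SD of buffer-only wells, on both duplicate plates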
HEK293 MPD ctr-2: parental HEK293 membrane potential modulation, confirmation, counter-screen for TRPC6 modulator project, cell-based | membrane potential signal change, % at 10 µM | membrane potential dye fluorescence | AID 488924, 2010 | actives 51% (n = 2,400) | shares compounds with TRPC6 inh;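 active = membrane potential signal moves up or down beyond 5 SD from buffer-only wells, on both duplicate plates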
HEK293 MPD ctr 2-2: second counter-screen for TRPC6 modulators: effect in parental HEK293 cells; membrane potential dye fluorescence; after compound, maximal acetylcholine stimulation; inhibition, % at 10 µM; actives 14% (n = 2,400); shares compounds with TRPC6 inh;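 active = membrane potential signal drops by more than 5 SD from the mean control signal, in both duplicate plates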
TRPC4 ctr mod: TRPC4 modulation by TRPC6 hit compounds, confirmation, selectivity assay for TRPC6 modulator project, cell-based, HEK293 TRPC4/mu-opioid, membrane potential dye, mouse. membrane potential fluorescence. percent change from control (negative = decrease, positive = increase), % at 10 µM. actives 69% (n = 2,400). shares compounds with TRPC6 inh;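 active = membrane potential signal moved up or down beyond 5 SD of buffer control wells, in both duplicate plates, actives on both sides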
TRPC4 ctr inh 2: second check of whether TRPC6 modulators also affect mouse TRPC4 | HEK293 TRPC4/mu-opioid, membrane potential dye fluorescence; stimulated with maximal-effect DAMGO | inhibition, % at 10 µM | AID 488928 | actives 55% (n = 2,400) | shares compounds with TRPC6 inh;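 active = drop in membrane potential signal beyond 5 SD of the control wells in both duplicate plates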;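 also: TRPC4 counter screen for TRPC6 hits run under conditions tuned for TRPC6 not TRPC4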
TRPC6 block conf: mouse TRPC6 channel inhibitors, confirmation, HEK293 cells, membrane potential dye, duplicate; shares compounds with TRPC6 inh; ACh-evoked depolarization; inhibition, % at 10 µM; actives 43% (n = 3,300); AID 488960, 2010;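 active = fluorescence ratio falls more than 5 SD below the full-stimulation control mean, in both duplicate runs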;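 also: integrated fluorescence ratio of peak minus minimum over baseline after agonist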
TRPC6 act confirm: mouse TRPC6 channel activators, confirmation, HEK293 cells, membrane potential dye, duplicate; shares compounds with TRPC6 inh; HEK293-TRPC6 membrane potential dye fluorescence, FDSS; activation, % at 10 µM; actives 11% (n = 2,800); AID 488961, 2010;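 active = ratio signal rise beyond 5 SD above unstimulated control wells' mean, seen in both duplicate runs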
Of the large screens only hits and unclear results are named; the others gave an inactive call (follow-up assays come after a bar, where shown). The list is not random: actives were taken first. Their share in the collection is about 2.3%.

CCN(CC)C(=O)N1c2ccccc2CC(N(CC)CC)c2ccccc21 (stereo unspecified)	TRPC6 inh -5.2 | HEK293 MPD ctr-2 220% | HEK293 MPD ctr 2-2 inactive | TRPC4 ctr mod 39% | TRPC4 ctr inh 2 inactive | TRPC6 block conf inactive
Cc1cc(/C=C2\SC(=S)NC2=O)c(C)n1-c1cccc(O)c1	TRPC6 activator 14.3 | HEK293 MPD ctr-2 568.5% | HEK293 MPD ctr 2-2 inactive | TRPC4 ctr mod 85.0% | TRPC4 ctr inh 2 45.0% | TRPC6 block conf inactive | TRPC6 act confirm 174.5%
CC1CN(C(=O)Cn2c(=O)oc3ccccc32)CC(C)O1 (stereo unspecified)	none
CCN(CC)c1ccc(CN2CCC(C(=O)NCc3ccc(C)cc3)CC2)cc1	TRPC6 inh -5.09 | HEK293 MPD ctr-2 inactive | HEK293 MPD ctr 2-2 inactive | TRPC4 ctr mod inactive | TRPC4 ctr inh 2 77.0% | TRPC6 block conf 57.5% | TRPC6 act confirm inactive
C[n+]1ccc(/C=N/Nc2nc(Cl)c(C#N)c(Cl)c2Cl)cc1	TRPC6 inh -7.6 | TRPC4 sel inh 2 66% | TRPC4 spec inactive | HEK293 MPD ctr 2-1 -108% | HEK293 MPD ctr-1 inactive | TRPC6 block conf 62% | TRPC6 act confirm inactive
CCOC(=O)c1nnn2c1nc(N1CCN(C)CC1)c1ccccc12	TRPC6 inh -8.4 | HEK293 MPD ctr-2 -238% | HEK293 MPD ctr 2-2 74% | TRPC4 ctr mod -42% | TRPC4 ctr inh 2 53% | TRPC6 block conf 61% | TRPC6 act confirm inactive
O=C1CCc2cc(S(=O)(=O)NCCC(=O)NC3CCCCC3)ccc2N1	none
N#Cc1ccccc1NC(=O)CNc1ccccc1N1CCCCC1	none
CCCn1ncc(CN2CCCC(C(=O)c3cccc(OC(C)C)c3)C2)c1C (stereo unspecified)	TRPC6 inh -5.3 | HEK293 MPD ctr-2 118% | HEK293 MPD ctr 2-2 inactive | TRPC4 ctr mod 24% | TRPC4 ctr inh 2 40% | TRPC6 block conf 50%
C[C@]12C=CC(=O)C=C1CC[C@@H]1C2=CC[C@]2(C)[C@@H](C(=O)CN3CCN(c4cc(N5CCCC5)nc(N5CCCC5)n4)CC3)CC[C@@H]12	TRPC6 inh -6.7 | HEK293 MPD ctr-2 -238% | HEK293 MPD ctr 2-2 inactive | TRPC4 ctr mod -54% | TRPC4 ctr inh 2 64% | TRPC6 block conf 69% | TRPC6 act confirm inactive
CC[n+]1c(/C=C/Nc2ccccc2)sc2ccccc21	TRPC6 inh -8.5 | TRPC4 sel inh 2 76% | TRPC4 spec -20% | HEK293 MPD ctr 2-1 inactive | HEK293 MPD ctr-1 -361% | TRPC6 block conf inactive | TRPC6 act confirm inactive
CCOc1cccc2sc(N(CCN(CC)CC)C(=O)c3cccc([N+](=O)[O-])c3)nc12	TRPC6 inh -5 | HEK293 MPD ctr-2 inactive | HEK293 MPD ctr 2-2 inactive | TRPC4 ctr mod -10% | TRPC4 ctr inh 2 62% | TRPC6 block conf inactive
CCCCSc1cc(C)nc(N)n1	none
COc1ccc(/C=N/NC(=O)c2nn(-c3ccccc3)c(=O)c3c(N)scc23)cc1	none
Cc1cc(NCCCCO)n2c(nc3ccccc32)c1C#N	none
COC(=O)c1cc2c(=O)n3ccccc3nc2n(Cc2cccnc2)c1=N	TRPC6 inh -7.8 | TRPC4 sel inh 2 75% | TRPC4 spec -33% | HEK293 MPD ctr 2-1 inactive | HEK293 MPD ctr-1 -520% | TRPC6 block conf inactive | TRPC6 act confirm inactive
Nc1cc(N2CCCCC2)c(Cl)cc1[N+](=O)[O-]	none
CCOC(=O)c1ccc(NC(=O)CCNS(=O)(=O)c2cc(Br)cnc2N)cc1	TRPC6 inh -6.9 | HEK293 MPD ctr-2 inactive | HEK293 MPD ctr 2-2 inactive | TRPC4 ctr mod -20% | TRPC4 ctr inh 2 inactive | TRPC6 block conf 79% | TRPC6 act confirm inactive
O=C(NC1CCCCC1)C(c1ccc(F)cc1)N(Cc1ccco1)C(=O)Cn1nnc2ccccc21 (stereo unspecified)	none
N=c1c(C(=O)NC2CCCC2)cc2c(=O)n3ccccc3nc2n1CCN1CCOCC1	none
CC(C)c1ccc(N=C2N=C(N)c3ccccc32)cc1	TRPC6 inh -6.1 | HEK293 MPD ctr-2 inactive | HEK293 MPD ctr 2-2 inactive | TRPC4 ctr mod -29% | TRPC4 ctr inh 2 77% | TRPC6 block conf 73% | TRPC6 act confirm inactive
CCCC1Cc2[nH]c(=O)c(C#N)cc2CO1 (stereo unspecified)	none
OC(CNCCC(c1ccccc1)c1ccccc1)COc1ccccc1 (stereo unspecified)	none

High-throughput results (PubChem BioAssay)
